Test results: ChEMBL document CHEMBL1150866, “Chemical constituents from Lippia sidoides and cytotoxic activity” (J Nat Prod, 2001)
Values after ≈ are worked out from the molar mass of the structure shown.

Tests used:
Assay type in all cases: functional, cell-based
SW1573 = assay: Cytotoxicity against human SW1573 cells after 3 days by MTT assay; conditions: SW1573, 72 h
Outline: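 Adherent cells were grown in RPMI1640 with 10% FBS, plated at 0.2×10^5 cells/100 μL, and left 24 h to attach. Drug in fresh medium was applied at 0.39–25 μg/mL for 3 days. Viability was by MTT in serum-free medium for 3 h at 37 °C, with DMSO solubilization and absorbance at 550 nm.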

HL-60 = assay: Cytotoxicity against human HL60 cells after 3 days by MTT assay; conditions: HL-60, 72 h
Outline: (§1)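 Suspension cells were kept in RPMI1640 with 10% FBS and seeded at 0.5×10^6 cells/100 μL without preincubation. Fresh medium holding 0.39–25 μg/mL drug was added, and cells were exposed for 3 days. MTT in serum-free medium was then given for 3 h at 37 °C, the formazan dissolved in DMSO, and absorbance read at 550 nm.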

CCRF-CEM = assay: Cytotoxicity against human CEM cells after 3 days by MTT assay; conditions: 72 h; outline: as §1

Compound	IC50 (SW1573)	IC50 (HL-60)	IC50 (CCRF-CEM)
CC(=O)Oc1c(-c2c3c(c4ccccc4c2OC(C)=O)OC(C)(C)C=C3)c2c(c3ccccc13)OC(C)(C)C=C2	> 10 µg/mL	> 10 µg/mL	> 10 µg/mL
O=c1cc(-c2ccc(O)c(O)c2)oc2cc(O[C@@H]3O[C@H](CO)[C@@H](O)[C@H](O)[C@H]3O)cc(O)c12 [GALUTEOLIN]	> 10 µg/mL	> 10 µg/mL	> 10 µg/mL
COc1cc([C@H]2c3cc(O)c(OC)cc3C[C@@H](CO)[C@@H]2CO)ccc1O [ISOLARICIRESINOL]	> 10 µg/mL	> 10 µg/mL	> 10 µg/mL
COc1cc2c(c3ccccc13)OC(C)(C)C=C2 [LAPACHENOL]	> 10 µg/mL	> 10 µg/mL	> 10 µg/mL
CC1=C[C@H]2C3=C(C(=O)c4ccccc4C3=O)[C@]3(O)c4ccccc4C(=O)[C@@]2(/C=C/C(C)(C)O)[C@H]3C1 [LIPPSIDOQUINONE]	–	2.38 µg/mL (≈ 5.1 µM)	2.58 µg/mL (≈ 5.53 µM)
O=c1cc(-c2ccc(O)c(O)c2)oc2cc(O)cc(O)c12 [LUTEOLIN]	> 10 µg/mL	> 10 µg/mL	> 10 µg/mL
O=c1c(O)c(-c2ccc(O)c(O)c2)oc2cc(O)cc(O)c12 [QUERCETIN]	> 10 µg/mL	> 10 µg/mL	> 10 µg/mL
O=C1c2c(O)cc(O)cc2OC(c2ccc(O)c(O)c2)C1O (stereo unspecified) [TAXIFOLIN]	> 10 µg/mL	> 10 µg/mL	> 10 µg/mL
CC(C)=CC1Oc2c(c3c(c4ccccc24)OC(C)(C)C=C3)C2=C1C(=O)c1ccccc1C2=O (stereo unspecified) [TECOMAQUINONE]	> 10 µg/mL	> 10 µg/mL	> 10 µg/mL
Cc1ccc2c(c1)C(=O)c1ccccc1C2=O [TECTOQUINONE]	> 10 µg/mL	> 10 µg/mL	> 10 µg/mL
CC1(C)C=Cc2c(-c3c4c(c5ccccc5c3O)OC(C)(C)C=C4)c(O)c3ccccc3c2O1 [tectol]	–	1.79 µg/mL (≈ 3.97 µM)	0.78 µg/mL (≈ 1.73 µM)
